Assay outcomes as filed in PubChem BioAssay.
The list is not random: actives were taken first. Their share in the collection is about 3.4%.
MC4R antagonist – human MC4R antagonism in cAMP assay. MC4R-expressing cells, MTII-stimulated cAMP, LANCE TR-FRET. inhibition, % at 6.5 µM. 0.48% of 360,000 active. P32245;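 active = inhibition above its plate's cutoff, the mean of tested wells on that plate plus 3 SD, cut at about 29% in these data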;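 note: 0% = Melanotan II alone and 100% = Melanotan II plus saturating MCL0020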
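Material – human MC4R-expressing U2OS cells · Repeats – no replicates · Detection – TR-FRET with Eu-cAMP and labeled anti-cAMP, 671 nm · Times – compound 30 min, challenge 1 h, detection 1 h · Compound – single nominal compound dose of 6.5 µM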
HTR2A ag – agonists of mouse serotonin 5-HT2A receptor (HTR2A). 0.66% of 360,000 active. CHO-K1 mHTR2A beta-arrestin complementation, luminescence; percent of 30 µM serotonin response. P35363. activation, % at 7.6 µM;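 active = activation above a run cutoff, the mean activation of all tested compounds plus 3 SD, cut at about 14% in these data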;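 note: 0% = plate median of compound wells and 100% = 30 µM serotonin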
ANO1 block – mouse TMEM16A channel inhibition, primary screen; Q8BHY3; HEK293 TMEM16A/YFP iodide influx fluorescence, ionomycin; normalized B-score (activity score, 25-100; higher = stronger inhibition) at 10 µM; 1.2% of 310,000 active; AID 588511;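 active = ratio plate-corrected score three or more library SD toward inhibition, starting fluorescence score within five deviations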;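 note: score derived from kinetic fluorescence span divided by baseline fluorescence per well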
Target sequence (Q8BHY3 whole entry, looked up): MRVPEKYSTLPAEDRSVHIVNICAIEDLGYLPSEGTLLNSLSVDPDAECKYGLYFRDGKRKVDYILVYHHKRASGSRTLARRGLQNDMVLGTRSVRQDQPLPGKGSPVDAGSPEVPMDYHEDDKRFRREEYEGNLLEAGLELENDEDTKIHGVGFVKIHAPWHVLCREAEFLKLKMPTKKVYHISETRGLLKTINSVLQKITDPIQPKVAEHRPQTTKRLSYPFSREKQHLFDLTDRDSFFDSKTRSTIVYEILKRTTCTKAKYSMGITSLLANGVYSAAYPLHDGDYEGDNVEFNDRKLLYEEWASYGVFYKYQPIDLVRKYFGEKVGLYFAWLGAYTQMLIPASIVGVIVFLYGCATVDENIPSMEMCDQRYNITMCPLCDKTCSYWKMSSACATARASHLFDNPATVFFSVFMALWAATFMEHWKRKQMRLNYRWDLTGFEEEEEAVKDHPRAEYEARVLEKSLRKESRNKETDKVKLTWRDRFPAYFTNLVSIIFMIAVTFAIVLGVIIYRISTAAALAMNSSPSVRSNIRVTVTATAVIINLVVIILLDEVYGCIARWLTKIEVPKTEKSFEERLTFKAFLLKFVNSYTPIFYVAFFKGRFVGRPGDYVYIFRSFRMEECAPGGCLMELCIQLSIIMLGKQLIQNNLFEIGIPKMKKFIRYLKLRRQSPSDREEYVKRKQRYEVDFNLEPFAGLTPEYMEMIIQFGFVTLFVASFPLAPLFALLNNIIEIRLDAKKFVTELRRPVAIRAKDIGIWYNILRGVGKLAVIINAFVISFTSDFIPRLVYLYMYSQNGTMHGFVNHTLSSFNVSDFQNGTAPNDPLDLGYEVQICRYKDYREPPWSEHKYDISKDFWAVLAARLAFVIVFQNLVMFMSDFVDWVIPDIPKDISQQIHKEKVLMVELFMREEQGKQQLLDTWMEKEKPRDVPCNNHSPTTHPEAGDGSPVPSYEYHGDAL
MC4R barr agon – agonists of human melanocortin 4 receptor (MC4R) beta-arrestin. P32245. U2OS MC4R beta-arrestin complementation, luminescence; percent of melanotan II response, DMSO zero. activation, % at 8.9 µM. 0.98% of 360,000 active;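 active = activation above a per-plate cutoff, the mean activation of sample wells on that plate plus 3 SD, cut at about 8% in these data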
TMEM16A act – activates or potentiates the mouse TMEM16A chloride channel; Q8BHY3; HEK293 TMEM16A/YFP-H148Q/I152L, iodide quench fluorescence; hits give low values; B-score at 10 µM; 0.3% of 340,000 active; AID 623877;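 active = fluorescence-ratio B-score plate-corrected deviation score at least 3 library SD below zero, with starting fluorescence score within 5 deviations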;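 note: channel opened by trigger with iodide after compound preincubation; score built on the fluorescence ratio of max minus min over baseline; more negative score means more quench and so TMEM16A activation or potentiation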
MIN6 prolif – induces beta-cell replication in MIN6 cells. proliferation, % at 10 µM. MIN6 cells proliferation, ATPlite luminescence, 48 h; cells starved in 0.2% serum; 100% = growth in 10% serum. 0.29% of 330,000 active;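 active = compounds whose signal lies at least 3.5 SD above the mean of all wells on their plate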;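 note: 0% = DMSO-treated cells in low-serum medium and 100% = 10% serum control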
TMEM16A reconf – re-confirmation of mouse TMEM16A chloride channel inhibitors; shares compounds with ANO1 block; HEK293 TMEM16A/YFP-H148Q, iodide quench fluorescence; ionomycin added to raise cell calcium; inhibition, % at 10 µM; 39% of 2,300 active;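 active = mean duplicate percent inhibition, scaled so buffer wells are 0 and the reference blocker 100, over three buffer SD above buffer mean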
TMEM16A Ca cntr – calcium mobilization counter-screen hit for TMEM16A inhibitor series. shares compounds with ANO1 block. TMEM16A/YFP HEK293, Fluo4 calcium mobilization. calcium response (% of ionomycin), % at 10 µM. 2% of 2,300 active;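 active = duplicate-averaged calcium signal over 20% of the ionomycin maximum, relative to buffer baseline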;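 note: each well's signal is peak minus trough fluorescence divided by its pre-addition baseline; 0% = buffer wells and 100% = ionomycin wells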
YFP-HEK293 quench – acts in parental YFP-HEK293 cells lacking TMEM16A, counter-screen; shares compounds with ANO1 block; iodide YFP quench, ionomycin; YFP ratio F(max-min)/F0 at 10 µM; 2,300 tested, under 10 active; AID 652233;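 active = yellow fluorescent protein signal ratio exceeding the buffer control mean by over 5 SD of those controls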;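 note: ratio is mean of duplicate wells from kinetic YFP trace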
ClC-1 rat inh – selectivity of TMEM16A inhibitors: inhibition of rat ClC-1 chloride channel; shares compounds with ANO1 block; CHO ClC-1-YFP, iodide influx fluorescence quench; iodide control reads 0, buffer control 100; ratio percent, % at 10 µM; 2,300 tested, under 10 active;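 active = duplicate-mean ratio percent above the mean of iodide-only control wells, which defines zero, plus 5 of their SD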;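 note: higher percent means stronger block of ClC-1 iodide influx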
Starred values were filed as active, the others as inactive; i = inactive; . = not tested or not shown.

SMILES	MC4R antagonist	HTR2A ag	ANO1 block	MC4R barr agon	TMEM16A act	MIN6 prolif	TMEM16A reconf	TMEM16A Ca cntr	YFP-HEK293 quench	ClC-1 rat inh
CCOc1ccc(-c2cc(C(=O)NCc3ccc(F)cc3)[nH]n2)c(C)c1	0.7	-7.0	.	0.4	.	.	.	.	.	.
COc1ccc(CCN(Cc2cccs2)S(=O)(=O)c2ccc(S(=O)(=O)N3CCCCCC3)cc2)cc1OC	4.9	-4.0	i	-1.9	i	0.0	.	.	.	.
Cc1cccc2cc(COC(=O)c3ccccc3)c(=O)[nH]c12	5.3	-1.7	i	5.9	i	-0.9	.	.	.	.
COc1ccc(NC(=S)NC(NC(=O)c2cccc(Cl)c2)C(Cl)(Cl)Cl)c([N+](=O)[O-])c1 (centres undefined)	-1.1	-8.5	25*	-0.3	i	-4.5	i	i	-1.2	-12.5
CC(=O)c1c[nH]c2ccc(C)cc2c1=O	6.7	5.5	100*	0.8	i	-2.4	i	i	-0.893	-9.0
O=C(Nn1c(O)c(C=C2N=c3ccccc3=N2)sc1=S)c1cccc(Cl)c1	0.1	-2.8	25*	0.1	i	-4.4	i	i	-0.812	-6.0
COc1cc(C2(c3ccc(O)c(OC)c3)C(=O)Nc3c(C)cc(Br)cc32)ccc1O	12.5	2.1	i	-2.4	i	-3.3	.	.	.	.
Cc1csc2ncnc(N3CCN(C(=O)Nc4ccc(OC(F)(F)F)cc4)CC3)c12	6.6	8.5	100*	-1.0	i	-3.2	16.5%*	i	-1.48	-11.5
Cc1cc(NC(=O)c2nn(C)c(C)c2Br)no1	2.7	7.3	i	-2.1	i	1.6	.	.	.	.
CCCCCCCCN1C(=O)[C@H](CC(=O)N2CCCC2)C[C@@]2(C(=O)OCC)CCCC=C12	.	2.9	.	.	.	.	.	.	.	.
CC(C)[C@H](NC(=O)N1c2ccccc2NC(=O)[C@@H]1C(C)C)C(=O)N[C@@H](Cc1c[nH]c2ccccc12)C(=O)O	15.7	-1.1	i	-0.6	i	-1.8	.	.	.	.
c1coc(CNc2ncnc3c2oc2ccccc23)c1	-5.8	-1.3	100*	-0.8	i	0.6	i	i	-1.02	-5.0
Cc1ccc2c(CC(=O)OCc3cc(=O)n4c(n3)sc3ccccc34)coc2c1	11.2	2.5	i	-0.4	i	-0.4	.	.	.	.
Nc1ccc(S(=O)(=O)Nc2nccc(/C=C/c3ccc([N+](=O)[O-])cc3)n2)cc1	12.8	-1.2	i	1.6	i	-2.6	.	.	.	.
CC(/C=C1\SC(=S)N(C(C(=O)O)c2ccccc2)C1=O)=C\c1ccccc1 (centres undefined)	8.5	6.8	100*	0.5	i	-5.9	71.5%*	i	-1.01	-68.0
COc1ccccc1CCNC(=O)C(=O)NCC1OCCN1S(=O)(=O)c1ccc(F)cc1 (centres undefined)	-1.2	9.8	i	-3.0	i	-1.8	.	.	.	.
Cc1nc(Nc2ccc3c(c2)OCCO3)c2oc3ccccc3c2n1	1.8	1.9	i	0.9	i	0.0	.	.	.	.
COc1ccccc1N(CC(=O)NCCSCc1cccc(C)c1)S(=O)(=O)c1ccccc1	16.2	-6.3	25*	-3.1	i	-5.2	i	i	-0.964	-17.5
CCOc1ccc(S(=O)(=O)Nc2cc(S(=O)(=O)N3CCOCC3)ccc2OC)cc1	8.5	-1.4	.	-2.3	i	-1.5	.	.	.	.
Cc1cc(NNC(=O)c2cccc(C(F)(F)F)c2)nc2c1c(C)nn2C	4.7	4.2	25*	-3.4	i	0.5	i	i	-1.07	-19.0
CCC(=O)N1c2ccc(S(=O)(=O)N3CCN(c4ccc([N+](=O)[O-])cc4)CC3)cc2CC1C (centres undefined)	9.7	0.5	25*	-4.2	i	-4.5	i	i	-1.23	-17.5
CCOC(=O)c1[nH]c2ccc(OC)cc2c1NC(=O)c1nonc1C	-0.4	-4.3	i	-1.0	i	0.0	.	.	.	.
Cn1nc(C(F)(F)F)c(C#N)c1N1CCN(c2ccc(F)cc2)CC1	9.2	-1.1	25*	0.7	i	-3.8	i	i	-1.31	-11.5
Cc1nn(Cc2ccc(Cl)cc2)c(C)c1NC(=O)c1noc2c1CCCCC2	8.6	1.5	i	-2.1	i	-3.2	.	.	.	.
COc1ccc(-c2nc(CS(=O)CC(=O)NCCCN3CCCC3)c(C)o2)cc1OC (centres undefined)	0.1	0.5	i	-1.7	i	-0.8	.	.	.	.
SMILES	MC4R antagonist	HTR2A ag	ANO1 block	MC4R barr agon	TMEM16A act	MIN6 prolif	TMEM16A reconf	TMEM16A Ca cntr	YFP-HEK293 quench	ClC-1 rat inh
COc1ccccc1C1/C(=C(\O)c2ccc3c(c2)OCCO3)C(=O)C(=O)N1Cc1cccnc1 (centres undefined)	2.3	7.4	i	-0.7	i	3.2	.	.	.	.
Cn1c(SCc2ccccc2)nnc1-c1ccc2c(c1)OCO2	3.6	0.3	i	0.3	i	-2.6	.	.	.	.
COc1ccc(OC)c(NC(=O)c2cc(-c3cc(C)c(C)cc3O)n[nH]2)c1	-2.7	-2.4	i	6.8	i	2.9	.	.	.	.
COc1ccc(C(=O)C2CN(c3ccccc3)CC2c2ccc(Cl)cc2)cc1 (centres undefined)	1.4	1.0	25*	-0.4	i	-2.8	i	i	-1.12	-5.5
O=C(COC(=O)CNC(=O)c1ccccc1)NCc1ccc2c(c1)OCO2	19.6	-4.2	.	-5.0	i	-2.1	.	.	.	.
O=C(Nc1ccc(S(=O)(=O)N2CCOCC2)cc1)c1ccc(CN2CCc3ccccc3C2)cc1	.	.	100*	.	.	-6.0	50.5%*	i	-1.11	-28.0
CCOC(=O)c1c(NC(=O)CSc2nnc(-c3ccccc3C)n2C)sc(C(C)=O)c1C	7.1	-3.9	25*	-2.0	i	-5.4	i	i	-0.79	-11.5
CCCCn1c(SCC(=O)c2ccc(O)c(O)c2)nc2ccsc2c1=O	14.6	0.2	100*	1.8	i	0.0	49.0%*	i	-1.03	-17.5
CCc1ccc(OCC(=O)N2CC(C(N)=O)Oc3ccccc32)cc1 (centres undefined)	1.9	5.2	i	-1.0	i	4.7	.	.	.	.
CCN1CCN(C(c2cc3cccc(C)c3[nH]c2=O)c2nnnn2Cc2ccccc2)CC1 (centres undefined)	-2.1	-5.0	25*	1.0	i	1.5	i	i	-0.974	-3.5
